Measurements as given in ChEMBL document CHEMBL3616436, “Synthesis, cytotoxicity and antimicrobial activity of thiourea derivatives incorporating 3-(trifluoromethyl)phenyl moiety” (Eur J Med Chem, 2015).
Converted amounts (≈) assume the structure as drawn. The source made the active and inactive calls. The rule behind the calls is not given here.

Assays:
[1] = system: Staphylococcus epidermidis; assay: Inhibition of biofilm formation in Staphylococcus epidermidis 24/04 after 24 hrs using MTT staining by spectrophotometer analysis; assay type: functional, organism-based; settings: 24/04, 24 h
[2] = system: Staphylococcus epidermidis; assay: Inhibition of biofilm formation in Staphylococcus epidermidis ATCC 12228 at 4 ug/ml after 24 hrs using MTT staining by spectrophotometer analysis; assay type: functional; settings: ATCC 12228, 24 h
Method in brief: (§1)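 Methicillin-resistant hospital isolates or ATCC strains of S. epidermidis were grown overnight in tryptone soy broth with 0.5% glucose. Inoculum of 10^7 CFU/mL was mixed 1:1 with compound in TSB-glucose and incubated 24 h at 37 °C. Non-adherent cells were washed off with PBS, and wells were stained with MTT (0.5% in PBS) for 2 h at 37 °C. Stain was solubilized in DMSO/glycine buffer and read at A554. Inhibition is relative to drug-free control; quadruplicates.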

[3] = target: T1, Topoisomerase IV (Staphylococcus aureus) (UniProt P0C1U9+P0C1S7); assay: Inhibition of decatenation activity of DNA topoisomerase 4 in hospital methicillin-resistant Staphylococcus aureus 79/05 using kDNA as substrate at 1 to 4 ug/ml after 1 hr using ethidium bromide staining by agarose gel electrophoresis; assay type: protein-complex assay
[4] = target: T1, Topoisomerase IV (Staphylococcus aureus); assay: Inhibition of decatenation activity of DNA topoisomerase 4 in hospital methicillin-resistant Staphylococcus aureus 80/05 using kDNA as substrate at 32 ug/ml after 1 hr using ethidium bromide staining by agarose gel electrophoresis; assay type: protein-complex assay
[5] = system: Staphylococcus epidermidis; assay: Inhibition of biofilm formation in Staphylococcus epidermidis ATCC 35984 after 24 hrs using MTT staining by spectrophotometer analysis; assay type: functional, organism-based; settings: ATCC 35984, 24 h
Method in brief: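 Biofilm was grown for 24 h at 37 °C in TSB with 0.5% glucose from 10^7 CFU/mL inoculum, mixed 1:1 with compound. Final concentrations were 0.125–4 or 0.25–8 µg/ml. Wells were PBS-washed and MTT-stained for 2 h at 37 °C, solubilized in DMSO/glycine buffer and read at 554 nm. IC50 (50% inhibition of biofilm formation) was taken from the dose-response curve; quadruplicates.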

[6] = target: T1, Topoisomerase IV (Staphylococcus aureus); assay: Inhibition of decatenation activity of DNA topoisomerase 4 in hospital methicillin-resistant Staphylococcus aureus 80/05 using kDNA as substrate at 1 to 4 ug/ml after 1 hr using ethidium bromide staining by agarose gel electrophoresis; assay type: protein-complex assay
[7] = target: T1, Topoisomerase IV (Staphylococcus aureus); assay: Inhibition of decatenation activity of DNA topoisomerase 4 in hospital methicillin-resistant Staphylococcus aureus 53/05 using kDNA as substrate at 32 ug/ml after 1 hr using ethidium bromide staining by agarose gel electrophoresis; assay type: protein-complex assay
[8] = target: T2, DNA topoisomerase 4 (Staphylococcus epidermidis) (UniProt Q5HPI6+Q5HPI5); assay: Inhibition of decatenation activity of DNA topoisomerase 4 in hospital methicillin-resistant Staphylococcus epidermidis 31/04 using kDNA as substrate at 32 ug/ml after 1 hr using ethidium bromide staining by agarose gel electrophoresis; assay type: protein assay
T2 sequence (Q5HPI5 whole entry, looked up): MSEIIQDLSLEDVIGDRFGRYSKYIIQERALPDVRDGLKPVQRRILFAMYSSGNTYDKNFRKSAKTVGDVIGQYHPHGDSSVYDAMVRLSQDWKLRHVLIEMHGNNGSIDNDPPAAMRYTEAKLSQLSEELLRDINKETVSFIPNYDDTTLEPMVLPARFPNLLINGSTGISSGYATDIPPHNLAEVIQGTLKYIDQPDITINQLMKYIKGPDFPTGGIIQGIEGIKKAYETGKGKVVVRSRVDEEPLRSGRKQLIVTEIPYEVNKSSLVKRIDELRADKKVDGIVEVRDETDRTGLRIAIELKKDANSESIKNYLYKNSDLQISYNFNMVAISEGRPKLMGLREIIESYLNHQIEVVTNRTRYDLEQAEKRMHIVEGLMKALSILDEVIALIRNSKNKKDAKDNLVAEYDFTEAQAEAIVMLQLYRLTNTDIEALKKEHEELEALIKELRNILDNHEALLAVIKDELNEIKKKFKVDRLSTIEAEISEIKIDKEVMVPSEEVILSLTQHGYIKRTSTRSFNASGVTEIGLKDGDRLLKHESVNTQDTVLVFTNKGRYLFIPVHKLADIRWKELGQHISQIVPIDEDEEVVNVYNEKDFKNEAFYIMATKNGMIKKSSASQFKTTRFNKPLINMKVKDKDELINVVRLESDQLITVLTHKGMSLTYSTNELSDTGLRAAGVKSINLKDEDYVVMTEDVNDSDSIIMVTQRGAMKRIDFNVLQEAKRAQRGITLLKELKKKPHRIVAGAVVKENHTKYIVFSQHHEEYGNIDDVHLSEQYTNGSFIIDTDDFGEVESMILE
T2 sequence (Q5HPI6 whole entry, looked up): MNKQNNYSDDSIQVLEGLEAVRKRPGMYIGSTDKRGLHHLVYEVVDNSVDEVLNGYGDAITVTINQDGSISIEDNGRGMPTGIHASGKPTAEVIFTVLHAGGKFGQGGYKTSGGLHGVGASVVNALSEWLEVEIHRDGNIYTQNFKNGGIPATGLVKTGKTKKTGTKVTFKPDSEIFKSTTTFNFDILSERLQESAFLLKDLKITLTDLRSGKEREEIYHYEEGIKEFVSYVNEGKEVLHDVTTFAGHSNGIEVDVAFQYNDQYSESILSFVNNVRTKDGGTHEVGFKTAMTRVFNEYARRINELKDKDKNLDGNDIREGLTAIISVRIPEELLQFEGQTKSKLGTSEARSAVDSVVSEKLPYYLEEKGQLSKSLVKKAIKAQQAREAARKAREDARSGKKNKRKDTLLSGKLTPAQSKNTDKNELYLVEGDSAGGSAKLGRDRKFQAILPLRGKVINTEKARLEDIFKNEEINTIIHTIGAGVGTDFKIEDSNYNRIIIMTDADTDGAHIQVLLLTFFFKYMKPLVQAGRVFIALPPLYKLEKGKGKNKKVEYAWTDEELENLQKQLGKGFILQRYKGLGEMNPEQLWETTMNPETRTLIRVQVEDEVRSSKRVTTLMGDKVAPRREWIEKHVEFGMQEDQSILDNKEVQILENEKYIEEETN

[9] = target: T2, DNA topoisomerase 4 (Staphylococcus epidermidis); assay: Inhibition of decatenation activity of DNA topoisomerase 4 in hospital methicillin-resistant Staphylococcus epidermidis 76/04 using kDNA as substrate at 1 to 4 ug/ml after 1 hr using ethidium bromide staining by agarose gel electrophoresis; assay type: protein assay
[10] = target: T2, DNA topoisomerase 4 (Staphylococcus epidermidis); settings: 24/04, at 32 µg/mL
[11] = target: T2, DNA topoisomerase 4 (Staphylococcus epidermidis); assay: Inhibition of decatenation activity of DNA topoisomerase 4 in Staphylococcus epidermidis ATCC 35984 using kDNA as substrate at 1 to 4 ug/ml after 1 hr using ethidium bromide staining by agarose gel electrophoresis; assay type: protein assay
[12] = target: T1, Topoisomerase IV (Staphylococcus aureus); assay: Inhibition of decatenation activity of DNA topoisomerase 4 in hospital methicillin-resistant Staphylococcus aureus 522/11 using kDNA as substrate at 32 ug/ml after 1 hr using ethidium bromide staining by agarose gel electrophoresis; assay type: protein-complex assay
[13] = target: T1, Topoisomerase IV (Staphylococcus aureus); assay: Inhibition of decatenation activity of DNA topoisomerase 4 in hospital methicillin-resistant Staphylococcus aureus 57/05 using kDNA as substrate at 1 to 4 ug/ml after 1 hr using ethidium bromide staining by agarose gel electrophoresis; assay type: protein-complex assay
[14] = system: Staphylococcus epidermidis; assay: Inhibition of biofilm formation in Staphylococcus epidermidis 151/04 after 24 hrs using MTT staining by spectrophotometer analysis; assay type: functional, organism-based; settings: 151/04, 24 h
[15] = target: T2, DNA topoisomerase 4 (Staphylococcus epidermidis); assay: Inhibition of decatenation activity of DNA topoisomerase 4 in hospital methicillin-resistant Staphylococcus epidermidis 31/04 using kDNA as substrate at 1 to 4 ug/ml after 1 hr using ethidium bromide staining by agarose gel electrophoresis; assay type: protein assay
[16] = Cytotoxicity against human HaCaT cells assessed as cell viability at 16 uM after 24 hrs by MTT assay relative to control; assay type: cell-based; settings: read-out: Activity
Method in brief: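 HaCaT keratinocytes, 2.5x10^4 cells/well, in DMEM with 2% FBS, exposed 24 h to 16 µM compound, then 2 h with 0.5 mg/ml MTT; formazan dissolved in 0.04 M HCl/isopropanol, A570; viability as % of untreated control absorbance; three independent experiments in triplicate.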

[17] = system: Staphylococcus epidermidis; assay: Inhibition of biofilm formation in Staphylococcus epidermidis 31/04 at 8 ug/ml after 24 hrs using MTT staining by spectrophotometer analysis; assay type: functional; settings: 31/04, 24 h; method in brief: as §1
[18] = system: Staphylococcus epidermidis; assay: Inhibition of biofilm formation in Staphylococcus epidermidis 151/04 at 8 ug/ml after 24 hrs using MTT staining by spectrophotometer analysis; assay type: functional; settings: 151/04, 24 h
HaCaT = assay: Cytotoxicity against human HaCaT cells assessed as cell mortality at 16 uM after 24 hrs by LDH release assay relative to control; assay type: cell-based
Method in brief: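 HaCaT cells in DMEM with 2% FBS exposed 24 h to 16 µM compound; LDH released into supernatant measured with commercial kit at 490 nm; % release = (test − untreated low control)/(10% Triton X-100 high control − low control) × 100; three independent experiments in triplicate.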

[19] = system: Staphylococcus epidermidis; assay: Inhibition of biofilm formation in Staphylococcus epidermidis 76/04 at 8 ug/ml after 24 hrs using MTT staining by spectrophotometer analysis; assay type: functional; settings: 76/04, 24 h; method in brief: as §1
[20] = system: Staphylococcus epidermidis; assay: Inhibition of biofilm formation in Staphylococcus epidermidis 62/04 at 8 ug/ml after 24 hrs using MTT staining by spectrophotometer analysis; assay type: functional; settings: 62/04, 24 h; method in brief: as §1
[21] = system: Staphylococcus epidermidis; assay: Inhibition of biofilm formation in Staphylococcus epidermidis 24/04 at 8 ug/ml after 24 hrs using MTT staining by spectrophotometer analysis; assay type: functional; settings: 24/04, 24 h
[22] = system: Staphylococcus epidermidis; assay: Inhibition of biofilm formation in Staphylococcus epidermidis […]/[…] at 8 ug/ml after 24 hrs using MTT staining by spectrophotometer analysis; assay type: functional; settings: 16/04, 24 h
[23] = system: Staphylococcus epidermidis; assay: Inhibition of biofilm formation in Staphylococcus epidermidis 63/04 at 8 ug/ml after 24 hrs using MTT staining by spectrophotometer analysis; assay type: functional; settings: 63/04, 24 h; method in brief: as §1
[24] = system: Staphylococcus epidermidis; assay: Inhibition of biofilm formation in Staphylococcus epidermidis 23/04 at 8 ug/ml after 24 hrs using MTT staining by spectrophotometer analysis; assay type: functional; settings: 23/04, 24 h
[25] = system: Staphylococcus epidermidis; assay: Inhibition of biofilm formation in Staphylococcus epidermidis ATCC 12228 at 8 ug/ml after 24 hrs using MTT staining by spectrophotometer analysis; assay type: functional; settings: ATCC 12228, 24 h; method in brief: as §1
[26] = system: Staphylococcus epidermidis; assay: Inhibition of biofilm formation in Staphylococcus epidermidis ATCC 35984 at 8 ug/ml after 24 hrs using MTT staining by spectrophotometer analysis; assay type: functional; settings: ATCC 35984, 24 h; method in brief: as §1

SMILES | IC50 [1] [µg/mL] | inhibition at 4 µg/mL [2] [%] | inhibition [3] | inhibition [4] | IC50 [5] [µg/mL] | inhibition [6] | inhibition [7] | inhibition [8] | inhibition [9] | inhibition [10] | inhibition [11] | inhibition [12] | inhibition [13] | IC50 [14] [µg/mL] | inhibition [15] | viability at 24 h, 16 µM [16] [%] | inhibition at 8 µg/mL [17] [%] | inhibition at 8 µg/mL [18] [%] | Activity (HaCaT) [%] | inhibition at 8 µg/mL [19] [%] | other results
O=C(O)c1cn(C2CC2)c2cc(N3CCNCC3)c(F)cc2c1=O [CIPROFLOXACIN] | 12.9 (≈ 39.1 µM) | 21.3 | Active | Active | 11.6 (≈ 35 µM) | Active | Active | Active | Active | Active | Active | Active | Active | 13.1 (≈ 39.5 µM) | Active |  |  |  |  |  | 
FC(F)(F)c1cccc(NC(=S)Nc2cccc(Br)c2)c1 | 3.01 (≈ 8.02 µM) | 87 | Active | Active | 3.84 (≈ 10.2 µM) | Active | Active | Active | Active | Active | Active | Active | Active | 2.34 (≈ 6.24 µM) | Active | 91 | 70 | 70 | 0 | 70 | inhibition at 8 µg/mL [20]: 80%; inhibition at 8 µg/mL [21]: 70%; inhibition at 8 µg/mL [22]: 70%; inhibition at 8 µg/mL [23]: 70%; inhibition at 8 µg/mL [24]: 70%
Fc1ccc(NC(=S)Nc2cccc(C(F)(F)F)c2)cc1Cl | 1.59 (≈ 4.56 µM) | 95.2 | Active | Active | 1.37 (≈ 3.93 µM) | Active | Active | Active | Active | Active | Active | Active | Active |  | Active | 89.8 | 40 | 40 | 8 | 40 | inhibition at 8 µg/mL [25]: 40%; inhibition at 8 µg/mL [26]: 40%; inhibition at 8 µg/mL [20]: 40%; inhibition at 8 µg/mL [21]: 40%; inhibition at 8 µg/mL [22]: 40%; inhibition at 8 µg/mL [23]: 40%; inhibition at 8 µg/mL [24]: 40%
